Source: PubChem (Sanford-Burnham Center for Chemical Genomics)
An excerpt weighted towards active compounds, which were near 1.9% of everything screened.
STEP block: STEP phosphatase inhibitors, primary screen, biochemical, fluorescence intensity, uHTS. 360,000 compounds, 0.25% hits. recombinant STEP, OMFP fluorogenic substrate. Tyrosine-protein phosphatase non-receptor type 5 (Homo sapiens), P54829. inhibition, % at 20 µM;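 active = inhibition at 20 µM, scaled per plate between control wells, above about 37%, limit read from the data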;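 also: 0% = DMSO with enzyme and substrate and 100% = substrate only without enzyme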
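Assay system: isolated STEP enzyme / Timing: 20 min at room temperature, dark / Doses: 20 µM, 1% DMSO / Technique: fluorescence intensity, excitation 480 nm, emission 540 nm / Reagent: fluorogenic phosphatase substrate OMFP at 25 µM final / Measure: percent inhibition scaled to no-enzyme and uninhibited-enzyme controls, plate-pattern corrected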
LMPTP block: LMPTP phosphatase inhibitors, primary screen, biochemical, fluorescence intensity, uHTS | Low molecular weight phosphotyrosine protein phosphatase (Homo sapiens), P24666 | recombinant LMPTP-A, OMFP fluorogenic substrate | inhibition, % at 20 µM | 360,000 compounds, 0.22% hits;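 active = compounds that cut the enzyme signal by at least half of the control window in the single-dose screen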;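 also: plate controls were DMSO wells with enzyme plus substrate for no effect and substrate without enzyme for full effect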
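Assay system: LMPTP-A, protein tyrosine phosphatase of low molecular weight / Medium: pH 6.0 Bis-Tris buffer with DTT and Triton X-100 / Schedule: 50 min enzyme reaction at room temperature, protected from light / Measured by: endpoint fluorescence intensity from OMFP dephosphorylation / Read-out basis: % inhibition relative to no-enzyme and uninhibited control wells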
DNMT1 block: human DNMT1 methyltransferase inhibitors, primary screen, biochemical, molecular beacon, fluorescence, HinP1I cleavage, uHTS; DNA (cytosine-5)-methyltransferase 1 (Homo sapiens), P26358; inhibition (reported as % activation of signal), % at 10 µM; 360,000 compounds, 0.83% hits; AID 588458, 2011; in the data active = inhibition above about 50%
Target sequence (P26358 504-1616 limits assumed): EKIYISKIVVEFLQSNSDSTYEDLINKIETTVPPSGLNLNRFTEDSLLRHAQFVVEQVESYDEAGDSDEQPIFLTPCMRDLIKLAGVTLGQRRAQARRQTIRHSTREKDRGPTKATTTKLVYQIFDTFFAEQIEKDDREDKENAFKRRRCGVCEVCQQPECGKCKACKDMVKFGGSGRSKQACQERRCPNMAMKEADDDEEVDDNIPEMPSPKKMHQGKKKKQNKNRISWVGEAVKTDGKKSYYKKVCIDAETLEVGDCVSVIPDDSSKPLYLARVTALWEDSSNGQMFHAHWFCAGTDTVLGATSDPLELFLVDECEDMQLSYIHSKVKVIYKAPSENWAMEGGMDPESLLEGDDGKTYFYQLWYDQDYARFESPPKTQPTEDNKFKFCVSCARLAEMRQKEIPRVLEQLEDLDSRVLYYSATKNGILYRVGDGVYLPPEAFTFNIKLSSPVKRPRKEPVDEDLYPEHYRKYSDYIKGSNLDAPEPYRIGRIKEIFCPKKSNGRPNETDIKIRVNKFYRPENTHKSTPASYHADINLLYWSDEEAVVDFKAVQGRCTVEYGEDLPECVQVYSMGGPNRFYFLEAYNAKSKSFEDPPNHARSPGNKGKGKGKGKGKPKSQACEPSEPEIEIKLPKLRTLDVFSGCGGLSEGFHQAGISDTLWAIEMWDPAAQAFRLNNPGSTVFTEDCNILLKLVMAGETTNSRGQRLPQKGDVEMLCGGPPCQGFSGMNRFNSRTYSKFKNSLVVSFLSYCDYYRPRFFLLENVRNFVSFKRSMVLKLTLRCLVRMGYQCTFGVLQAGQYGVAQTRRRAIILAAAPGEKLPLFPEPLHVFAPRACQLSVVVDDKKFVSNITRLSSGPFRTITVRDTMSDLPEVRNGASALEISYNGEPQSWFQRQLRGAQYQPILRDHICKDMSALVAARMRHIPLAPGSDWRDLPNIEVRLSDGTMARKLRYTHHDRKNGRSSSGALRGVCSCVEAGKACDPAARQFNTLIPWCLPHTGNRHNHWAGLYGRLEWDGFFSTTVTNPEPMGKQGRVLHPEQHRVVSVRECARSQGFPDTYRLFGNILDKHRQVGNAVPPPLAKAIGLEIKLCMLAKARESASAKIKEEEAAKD
Scp-1 inhibitor: Scp-1 phosphatase inhibitors, primary screen, biochemical, colorimetric, uHTS; Carboxy-terminal domain RNA polymerase II polypeptide A small phosphatase 1 (Homo …; 340,000 compounds, 0.88% hits; inhibition, % at 20 µM; AID 493091, 2011; Recombinant Scp1, phosphopeptide, malachite green phosphate absorbance;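 active = inhibition above about 50% at 20 µM, limit read from the data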;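 also: plate controls were DMSO wells with enzyme for no effect and wells lacking enzyme for full effect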
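Times: enzyme reaction 45 min at room temperature, colour 5 min, stabilisation 30 min. Material: SCP-1 catalytic fragment, aa 76-261. Medium: Acidic Tris acetate buffer with magnesium and detergent. Signal: colorimetric free-phosphate detection, absorbance 630 nm. Read-out basis: % inhibition of SCP-1 phosphate liberation. Reagent: Phosphorylated 17-residue peptide substrate.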
UBC9 SUMO inh: inhibitors of in vitro SUMOylation cascade, primary screen, biochemical, HTRF, uHTS | 290,000 compounds, 0.36% hits | HTRF SUMOylation assay, SAE1/SAE2 + UBC9 | inhibition, % at 35 µM | SUMO-conjugating enzyme UBC9 (Homo sapiens), P63279; in the data active = inhibition above about 50%, passing the limit was not always enough
SUMO1-SIM PPI: modulators of SUMO1 protein-protein interactions, primary screen, biochemical, uHTS. Small ubiquitin-related modifier 1 (Homo sapiens), P63165. SUMO1 binding to a labelled peptide, TR-FRET, 1 h. inhibition, % at 20 µM. 360,000 compounds, 0.33% hits. AID 602429, 2012; in the data active = inhibition above about 37%
* hit, by the source's call; x = no result shown; ! = not active in a repeat.

SMILES	STEP block	LMPTP block	DNMT1 block	Scp-1 inhibitor	UBC9 SUMO inh	SUMO1-SIM PPI
OCCOCCN1CCN(C2=Nc3ccccc3Sc3ccccc32)CC1	-3	2	-1	-6	-10	2
CC1CCc2c(sc3ncn(CC(=O)N=Nc4c(O)[nH]c5ccccc45)c(=O)c23)C1 (stereo not drawn)	3	1	54*	18	12	6
CCCCn1[nH]c(-c2ccccc2)cc1=O	-4	1	-6	-3	80*	-1
CCCc1c(C(=O)N/N=C/c2sccc2C)nnn1-c1nonc1N	1	0	9	-3	-2	10
Cc1ccc(-c2[nH]c3cc(C(=O)NCCCn4ccnc4)ccc3c(=O)c2O)cc1	5	51*	-9	-14	21	-47
COc1cccc2cc(-c3nc4ccccc4[nH]3)c(=O)oc12	1	5	4	3	42	-17
Cc1ccc(NC(=O)CN2C(=O)S/C(=C/c3ccc(-c4cccc(C(=O)O)c4)o3)C2=O)cc1	40*	64*	56*	65*	81*	17
CC(C)=CCc1c(O)cc2oc3c(CC=C(C)C)c(O)c(O)c(CC=C(C)C)c3c(=O)c2c1O	1	3	5	38	50*	2
Cc1nc(COC(=O)c2cc(O)c3ccccc3c2O)cs1	-4	1	-12	69*	20	-19
COCC(C)N1C(=O)Cc2c1nc(N)c1c(N)nc(N3CCN(c4ccccc4F)CC3)c(C#N)c21 (stereo not drawn)	12	3	-18	-5	97	10
COc1ccc(CN2C(=NC(=O)COc3ccccc3)SC3CS(=O)(=O)CC32)cc1 (stereo not drawn)	0	0	7	-2	21	2
Cc1ccc(NC(=O)CN(C)C(=O)COC(=O)C2=COCCO2)cc1	0	0	0	-3	x	2
CC(=O)C[C@@H](O)CC(=O)[C@@H]1OC(=O)[C@H](C)CCCCc2ccccc21	0	-1	5	-8	x	5
CCc1ccc(C2=NN(C(C)=O)C(c3ccco3)C2)cc1 (stereo not drawn)	-2	0	-1	69*	3	0
CCN(c1ccccc1)c1cc2ccccc2c(=O)[nH]1	8	3	6	-5	61*	15
Clc1ccc(C2Nc3cccc4cccc(c34)N2)c(Cl)c1	1	6	-20	21	x	-7
Cc1ccc(OCCOc2ccc(Cl)cc2Cl)c([N+](=O)[O-])n1	-3	4	-3	-21	-20	-22
CCN(CC(=O)Nc1c(F)cccc1F)C(=O)c1ccc2c(c1)C(=O)N(c1ccccc1C)C2=O	-3	-1	2	x	x	-20
Cc1cc(O)c2c(c1O)C(=O)[C@]13C(=C2O)C(=O)[C@@H]2[C@@H](O)[C@H]1[C@@H]1[C@H](O)[C@H]3C(=O)C3=C(O)c4c(O)cc(C)c(O)c4C(=O)[C@]312	43*	88*	95*	58*	x	103*
COc1cc(C(=O)NCC(=O)NC(C)c2ccc(-n3ccnc3)cc2)cc(OC)c1OC (stereo not drawn)	2	-1	2	-2	x	12
CN(C)C(=O)CN1CCN(Cc2nc(CC3CC3)no2)CC1	-2	4	2	-1	19	0
O=C(Cn1cc(C(F)(F)F)ccc1=O)NC1CCCC1	1	0	13	16	x	9
Cc1ccc(-n2c(O)c(C=Nc3ccccc3-c3n[nH]c(=S)[nH]c3=O)c3ccccc3c2=O)cc1C	7	4	8	-2	53*	20
O=C(CSc1nc2ccccc2n1CCc1ccccc1)c1ccc(O)c(O)c1	83*	79*	97*	69*	65*	73*
COc1ccc(CCC(=O)Nc2c(-c3ccc(N(C)C)cc3)[nH][nH]c2=O)cc1	8	13	58*	x	x	47*
SMILES	STEP block	LMPTP block	DNMT1 block	Scp-1 inhibitor	UBC9 SUMO inh	SUMO1-SIM PPI
O=C(O)/C=C/c1cn(-c2ccccc2)nc1-c1ccccc1	4	-2	-4	-13	5	-6
Cc1cccc(NC(=O)COC(=O)c2c(-c3ccccc3)noc2C)c1	0	2	1	x	x	-3
COc1ccccc1C(=O)Nc1ccc2c(c1)nc1n2CCN(C2CCCCC2)C1	2	21	60*	-3	8	3
Cc1ccc(C(=O)OCc2cc(=O)n3ccsc3n2)s1	-5	0	2	-7	x	29
CN(C)CCOC(=O)NCC12CC3CC(CC(C3)C1)C2	0	-2	3	-13	19	6
CCCCn1c(N)c(N(CC(C)C)C(=O)CC2OC(=O)c3ccccc32)c(=O)[nH]c1=O (stereo not drawn)	-2	-2	-1	-7	x	1
O=C(O)Cn1cc(/C=N/NC(=O)c2cc3cc(Br)ccc3o2)c2ccccc21	4	0	0	-2	1	5
O=C(Nc1ccc2c(c1)C(=O)NC2=O)c1cc(Cl)ccc1Cl	-1	-14	-1	-13	12	-130
Cc1ccc(NC(=O)COC(=O)CCCC2=NS(=O)(=O)c3ccccc3N2)cc1C	-1	-1	3	3	x	-4
CC(=O)Nc1cc(OC(C)=O)c2nonc2c1OC(C)=O	-1	2	29	-8	101*	8
Cc1nc(C(F)(F)F)ccc1C(=O)N1CCCCCC1(C)C(=O)NCC(C)C (stereo not drawn)	-1	-1	-1	x	x	-1
CN(C)c1ccc(N2C(=O)CSC2=S)cc1	0	-1	-6	1	73*	-1
CS(=O)(=O)N(CC(=O)Nc1ccc(S(=O)(=O)N2CCCC2)cc1)c1ccccc1	0	2	5	1	8	-1
O=C(O)/C=C\c1cn(-c2ccccc2)nc1-c1cc2ccccc2o1	2	3	-1	-4	59*	-7
Cc1ccccc1NC(=S)Nc1cccc2cnccc12	4	4	-15	-1	97*	0
Cc1cc(C)cc(NC(=O)c2ccc(CNc3c(N4CCOCC4)c(=O)c3=O)cc2)c1	2	1	-4	-3	12	42*
COc1ccc(C(=O)Oc2ccc[nH]c2=O)cc1	0	-1	4	2	10	-4
